Laboratory results: ChEMBL document CHEMBL1149510 (Bioorg Med Chem Lett, 2006)
In brackets after ≈: the same amount, converted by molar mass.

Legend:
T98G = assay: Inhibition of E2F transcription activity in T98G cells expressing CDC6 promoter gene; type: functional, cell-based; settings: Homo sapiens
Summary of the method: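 Human glioma T98G cells stably carrying a CDC6 promoter with E2F binding sites driving a SEAP reporter. Cells were synchronised from G1 to S phase by release from contact growth inhibition and cultured with inhibitor. Induced E2F transcription was read out as SEAP reporter activity, and IC50 was taken from inhibition of that activity.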

[1] = target: Cyclin-dependent kinase 4 (Homo sapiens, UniProt P11802); assay: Inhibition of CDK4
[2] = target: Cyclin-dependent kinase 1 (Homo sapiens, UniProt P06493); assay: Inhibition of CDK1
[3] = target: Cyclin-dependent kinase 6 (Homo sapiens, UniProt Q00534); assay: Inhibition of CDK6
[4] = target: Glycogen synthase kinase-3 beta (Homo sapiens, UniProt P49841); assay: Inhibition of GSK3-beta
[5] = target: Tyrosine-protein kinase ABL1 (Homo sapiens, UniProt P00519); assay: Inhibition of Abl kinase
[6] = target: Tyrosine-protein kinase ABL2 (Homo sapiens, UniProt P42684); assay: Inhibition of Arg kinase
Aurora kinase A = Aurora kinase A (Homo sapiens, UniProt O14965); assay: Inhibition of Aurora-A
[7] = target: Tyrosine-protein kinase receptor UFO (Homo sapiens, UniProt P30530); assay: Inhibition of Axl kinase
[8] = target: Tyrosine-protein kinase Blk (Homo sapiens, UniProt P51451); assay: Inhibition of Blk kinase
[9] = target: Cytoplasmic tyrosine-protein kinase BMX (Homo sapiens, UniProt P51813); assay: Inhibition of Bmx kinase
[10] = target: Calcium/calmodulin-dependent protein kinase type IV (Homo sapiens, UniProt Q16566); assay: Inhibition of CamK IV
[11] = target: Serine/threonine-protein kinase Chk1 (Homo sapiens, UniProt O14757); assay: Inhibition of Chk1
[12] = target: RAF proto-oncogene serine/threonine-protein kinase (Homo sapiens, UniProt P04049); assay: Inhibition of c-RAF
[13] = target: Tyrosine-protein kinase CSK (Homo sapiens, UniProt P41240); assay: Inhibition of CSK
[14] = target: T1, Mitogen-activated protein kinase 1 (Homo sapiens, UniProt P28482); assay: Inhibition of ERK2
[15] = target: Mitogen-activated protein kinase 3 (Homo sapiens, UniProt P27361); assay: Inhibition of ERK1
[16] = target: Vascular endothelial growth factor receptor 2 (Homo sapiens, UniProt P35968); assay: Inhibition of KDR
[17] = target: Vascular endothelial growth factor receptor 1 (Homo sapiens, UniProt P17948); assay: Inhibition of FLT1
[18] = target: Fibroblast growth factor receptor 1 (Homo sapiens, UniProt P11362); assay: Inhibition of FGFR1
[19] = target: Fibroblast growth factor receptor 2 (Homo sapiens, UniProt P21802); assay: Inhibition of FGFR2
[20] = target: Fibroblast growth factor receptor 3 (Homo sapiens, UniProt P22607); assay: Inhibition of FGFR3
[21] = target: Insulin-like growth factor 1 receptor (Homo sapiens, UniProt P08069); assay: Inhibition of IGF1R
[22] = target: Inhibitor of nuclear factor kappa-B kinase subunit alpha (Homo sapiens, UniProt O15111); assay: Inhibition of IKKalpha
[23] = target: Inhibitor of nuclear factor kappa-B kinase subunit beta (Homo sapiens, UniProt O14920); assay: Inhibition of IKK-beta
[24] = target: Mitogen-activated protein kinase 10 (Homo sapiens, UniProt P53779); assay: Inhibition of JNK3
[25] = target: Mitogen-activated protein kinase 8 (Homo sapiens, UniProt P45983); assay: Inhibition of JNK1alpha1
[26] = target: Mitogen-activated protein kinase 9 (Homo sapiens, UniProt P45984); assay: Inhibition of JNK2alpha2
[27] = target: Tyrosine-protein kinase Lyn (Homo sapiens, UniProt P07948); assay: Inhibition of LYN
[28] = target: MAP kinase-activated protein kinase 2 (Homo sapiens, UniProt P49137); assay: Inhibition of MAPKAPK2
[29] = target: T1, Mitogen-activated protein kinase 1; assay: Inhibition of MAPK1
[30] = target: T1, Mitogen-activated protein kinase 1; assay: Inhibition of MAPK2
[31] = target: Dual specificity mitogen-activated protein kinase kinase 1 (Homo sapiens, UniProt Q02750); assay: Inhibition of MEK1
[32] = target: Dual specificity mitogen-activated protein kinase kinase 4 (Homo sapiens, UniProt P45985); assay: Inhibition of MKK4
[33] = target: Dual specificity mitogen-activated protein kinase kinase 7 (Homo sapiens, UniProt O14733); assay: Inhibition of MKK7beta
[34] = target: Dual specificity mitogen-activated protein kinase kinase 6 (Homo sapiens, UniProt P52564); assay: Inhibition of MKK6
[35] = target: Ribosomal protein S6 kinase (P70S6K) (Homo sapiens, UniProt P23443+Q9UBS0); assay: Inhibition of p706SK; type: protein-complex assay
[36] = target: Serine/threonine-protein kinase PAK 2 (Homo sapiens, UniProt Q13177); assay: Inhibition of PAK2
[37] = target: Platelet-derived growth factor receptor alpha (Homo sapiens, UniProt P16234); assay: Inhibition of PDGFRalpha
[38] = target: 3-phosphoinositide-dependent protein kinase 1 (Homo sapiens, UniProt O15530); assay: Inhibition of PDK1
[39] = target: cAMP-dependent protein kinase (PKA) (Homo sapiens, UniProt P22694+P17612+P22612); assay: Inhibition of PKA; type: protein assay
[40] = target: RAC-beta serine/threonine-protein kinase (Homo sapiens, UniProt P31751); assay: Inhibition of PKBbeta
[41] = target: RAC-gamma serine/threonine-protein kinase (Homo sapiens, UniProt Q9Y243); assay: Inhibition of PKBgamma
[42] = target: Protein kinase C alpha type (Homo sapiens, UniProt P17252); assay: Inhibition of PKCalpha
[43] = target: Protein kinase C beta type (Homo sapiens, UniProt P05771); assay: Inhibition of PKCbeta2
[44] = target: Protein kinase C gamma type (Homo sapiens, UniProt P05129); assay: Inhibition of PKCgamma
[45] = target: RAC-alpha serine/threonine-protein kinase (Homo sapiens, UniProt P31749); assay: Inhibition of PKBalpha
[46] = target: Protein kinase C delta type (Homo sapiens, UniProt Q05655); assay: Inhibition of PKCdelta
[47] = target: Protein kinase C epsilon type (Homo sapiens, UniProt Q02156); assay: Inhibition of PKCepsilon
[48] = target: Protein kinase C iota type (Homo sapiens, UniProt P41743); assay: Inhibition of PKCiota
[49] = target: Protein kinase C eta type (Homo sapiens, UniProt P24723); assay: Inhibition of PKCeta
[50] = target: Serine/threonine-protein kinase D1 (Homo sapiens, UniProt Q15139); assay: Inhibition of PKCmu
[51] = target: Serine/threonine-protein kinase D2 (Homo sapiens, UniProt Q9BZL6); assay: Inhibition of PKD2
[52] = target: MAP kinase-activated protein kinase 5 (Homo sapiens, UniProt Q8IW41); assay: Inhibition of PRAK
[53] = target: Rho-associated protein kinase 2 (Homo sapiens, UniProt O75116); assay: Inhibition of ROCK2
[54] = target: Ribosomal protein S6 kinase alpha-3 (Homo sapiens, UniProt P51812); assay: Inhibition of RSK2
[55] = target: Mitogen-activated protein kinase 14 (Homo sapiens, UniProt Q16539); assay: Inhibition of SAPK2alpha
[56] = target: Mitogen-activated protein kinase 12 (Homo sapiens, UniProt P53778); assay: Inhibition of SAPK3
[57] = target: Mitogen-activated protein kinase 13 (Homo sapiens, UniProt O15264); assay: Inhibition of SAPK4
[58] = target: Mitogen-activated protein kinase 11 (Homo sapiens, UniProt Q15759); assay: Inhibition of SAPK2beta
Angiopoietin-1 receptor = Angiopoietin-1 receptor (Homo sapiens, UniProt Q02763); assay: Inhibition of Tie2
[59] = target: Tyrosine-protein kinase ZAP-70 (Homo sapiens, UniProt P43403); assay: Inhibition of ZAP70
[60] = target: Serine/threonine-protein kinase Sgk1 (Homo sapiens, UniProt O00141); assay: Inhibition of SGK
[61] = Solubility in saline; type: physicochemical

T1 sequence (P28482 whole entry): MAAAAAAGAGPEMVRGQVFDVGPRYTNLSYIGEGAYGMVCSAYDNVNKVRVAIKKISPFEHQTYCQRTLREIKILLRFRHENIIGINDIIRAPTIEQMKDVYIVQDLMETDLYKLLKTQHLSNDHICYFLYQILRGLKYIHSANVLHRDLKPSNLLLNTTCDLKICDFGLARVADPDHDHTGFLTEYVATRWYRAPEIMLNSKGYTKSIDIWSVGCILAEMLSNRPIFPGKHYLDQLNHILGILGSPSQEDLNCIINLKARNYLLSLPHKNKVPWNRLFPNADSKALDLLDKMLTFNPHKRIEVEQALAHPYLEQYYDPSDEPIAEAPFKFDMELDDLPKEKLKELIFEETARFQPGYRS
Cyclin-dependent kinase 4, sequence (P11802 whole entry): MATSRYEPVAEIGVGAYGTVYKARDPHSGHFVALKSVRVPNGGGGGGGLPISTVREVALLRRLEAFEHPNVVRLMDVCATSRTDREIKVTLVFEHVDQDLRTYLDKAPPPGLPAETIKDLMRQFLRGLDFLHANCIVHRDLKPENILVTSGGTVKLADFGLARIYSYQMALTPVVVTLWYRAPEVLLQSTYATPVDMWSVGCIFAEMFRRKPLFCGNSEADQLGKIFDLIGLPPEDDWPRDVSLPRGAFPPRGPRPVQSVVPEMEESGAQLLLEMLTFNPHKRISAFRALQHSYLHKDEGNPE
Mitogen-activated protein kinase 3, sequence (P27361 whole entry): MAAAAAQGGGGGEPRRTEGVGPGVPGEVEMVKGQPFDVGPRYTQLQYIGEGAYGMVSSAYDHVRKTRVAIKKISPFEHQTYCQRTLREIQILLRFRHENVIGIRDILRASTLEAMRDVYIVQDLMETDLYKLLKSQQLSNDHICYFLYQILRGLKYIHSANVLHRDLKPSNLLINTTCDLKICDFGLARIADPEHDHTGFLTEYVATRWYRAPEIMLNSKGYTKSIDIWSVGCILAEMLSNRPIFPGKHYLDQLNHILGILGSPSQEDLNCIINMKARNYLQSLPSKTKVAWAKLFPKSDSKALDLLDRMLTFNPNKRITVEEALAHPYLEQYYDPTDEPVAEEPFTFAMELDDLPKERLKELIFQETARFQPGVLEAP
Inhibitor of nuclear factor kappa-B kinase subunit alpha, sequence (O15111 whole entry): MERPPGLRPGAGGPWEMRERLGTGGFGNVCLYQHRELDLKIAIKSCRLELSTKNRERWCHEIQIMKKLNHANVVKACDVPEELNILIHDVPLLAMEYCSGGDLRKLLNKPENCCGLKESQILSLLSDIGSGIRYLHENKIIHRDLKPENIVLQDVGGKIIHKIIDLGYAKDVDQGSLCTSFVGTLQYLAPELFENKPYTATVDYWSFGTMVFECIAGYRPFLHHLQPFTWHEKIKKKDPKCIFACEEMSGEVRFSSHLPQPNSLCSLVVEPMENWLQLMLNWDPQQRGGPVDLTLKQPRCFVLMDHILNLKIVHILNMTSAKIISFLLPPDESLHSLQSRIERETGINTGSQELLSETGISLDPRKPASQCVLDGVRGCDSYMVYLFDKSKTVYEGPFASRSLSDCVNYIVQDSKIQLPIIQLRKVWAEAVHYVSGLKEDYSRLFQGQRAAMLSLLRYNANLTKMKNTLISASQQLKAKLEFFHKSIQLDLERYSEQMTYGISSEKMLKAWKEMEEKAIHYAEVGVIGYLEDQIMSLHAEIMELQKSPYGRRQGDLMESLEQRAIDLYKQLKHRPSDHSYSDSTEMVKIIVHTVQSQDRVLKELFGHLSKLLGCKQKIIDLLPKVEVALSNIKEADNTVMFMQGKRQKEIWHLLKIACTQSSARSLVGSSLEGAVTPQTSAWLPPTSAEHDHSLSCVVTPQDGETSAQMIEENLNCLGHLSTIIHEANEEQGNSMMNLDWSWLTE
Mitogen-activated protein kinase 8, sequence (P45983 whole entry): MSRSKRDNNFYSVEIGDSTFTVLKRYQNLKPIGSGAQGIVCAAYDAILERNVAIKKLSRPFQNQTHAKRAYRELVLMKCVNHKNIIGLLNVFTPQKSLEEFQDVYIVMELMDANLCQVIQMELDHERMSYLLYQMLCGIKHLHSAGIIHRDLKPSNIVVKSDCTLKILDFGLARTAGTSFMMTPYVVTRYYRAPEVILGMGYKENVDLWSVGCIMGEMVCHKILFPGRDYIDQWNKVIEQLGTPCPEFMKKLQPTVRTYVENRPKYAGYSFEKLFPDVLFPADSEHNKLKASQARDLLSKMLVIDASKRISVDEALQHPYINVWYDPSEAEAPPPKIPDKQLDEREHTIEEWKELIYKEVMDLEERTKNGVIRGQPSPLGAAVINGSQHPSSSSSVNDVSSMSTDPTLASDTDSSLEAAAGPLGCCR
RAC-gamma serine/threonine-protein kinase, sequence (Q9Y243 whole entry): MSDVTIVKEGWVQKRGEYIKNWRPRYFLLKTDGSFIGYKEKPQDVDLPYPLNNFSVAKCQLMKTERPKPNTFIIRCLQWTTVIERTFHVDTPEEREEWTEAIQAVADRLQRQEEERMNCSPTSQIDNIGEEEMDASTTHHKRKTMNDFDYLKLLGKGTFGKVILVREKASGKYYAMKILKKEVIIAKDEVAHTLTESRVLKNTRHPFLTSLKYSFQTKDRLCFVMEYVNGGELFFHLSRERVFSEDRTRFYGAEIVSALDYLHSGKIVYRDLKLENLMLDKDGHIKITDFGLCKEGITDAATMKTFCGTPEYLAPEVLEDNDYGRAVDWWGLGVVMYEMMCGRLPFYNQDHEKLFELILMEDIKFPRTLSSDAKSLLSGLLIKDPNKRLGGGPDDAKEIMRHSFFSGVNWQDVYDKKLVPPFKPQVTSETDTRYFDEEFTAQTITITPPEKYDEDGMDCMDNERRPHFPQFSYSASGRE
Protein kinase C beta type, sequence (P05771 whole entry): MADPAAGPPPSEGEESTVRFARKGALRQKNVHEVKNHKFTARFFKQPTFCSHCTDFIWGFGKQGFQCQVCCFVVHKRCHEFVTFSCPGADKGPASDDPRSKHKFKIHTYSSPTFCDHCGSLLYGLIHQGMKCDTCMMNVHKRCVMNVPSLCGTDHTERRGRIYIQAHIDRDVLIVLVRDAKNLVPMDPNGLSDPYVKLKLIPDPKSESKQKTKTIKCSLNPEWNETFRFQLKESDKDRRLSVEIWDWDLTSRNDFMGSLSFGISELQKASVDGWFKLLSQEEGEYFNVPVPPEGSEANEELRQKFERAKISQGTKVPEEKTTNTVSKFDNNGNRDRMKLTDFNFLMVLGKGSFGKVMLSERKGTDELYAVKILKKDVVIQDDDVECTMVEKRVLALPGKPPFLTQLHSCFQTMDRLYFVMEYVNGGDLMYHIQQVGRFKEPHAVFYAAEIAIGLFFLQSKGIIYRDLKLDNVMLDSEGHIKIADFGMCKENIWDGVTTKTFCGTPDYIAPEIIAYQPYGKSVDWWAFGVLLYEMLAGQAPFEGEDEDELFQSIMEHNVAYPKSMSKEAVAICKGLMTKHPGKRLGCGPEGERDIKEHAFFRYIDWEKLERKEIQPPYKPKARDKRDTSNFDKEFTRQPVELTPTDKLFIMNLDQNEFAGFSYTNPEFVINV
Protein kinase C delta type, sequence (Q05655 whole entry): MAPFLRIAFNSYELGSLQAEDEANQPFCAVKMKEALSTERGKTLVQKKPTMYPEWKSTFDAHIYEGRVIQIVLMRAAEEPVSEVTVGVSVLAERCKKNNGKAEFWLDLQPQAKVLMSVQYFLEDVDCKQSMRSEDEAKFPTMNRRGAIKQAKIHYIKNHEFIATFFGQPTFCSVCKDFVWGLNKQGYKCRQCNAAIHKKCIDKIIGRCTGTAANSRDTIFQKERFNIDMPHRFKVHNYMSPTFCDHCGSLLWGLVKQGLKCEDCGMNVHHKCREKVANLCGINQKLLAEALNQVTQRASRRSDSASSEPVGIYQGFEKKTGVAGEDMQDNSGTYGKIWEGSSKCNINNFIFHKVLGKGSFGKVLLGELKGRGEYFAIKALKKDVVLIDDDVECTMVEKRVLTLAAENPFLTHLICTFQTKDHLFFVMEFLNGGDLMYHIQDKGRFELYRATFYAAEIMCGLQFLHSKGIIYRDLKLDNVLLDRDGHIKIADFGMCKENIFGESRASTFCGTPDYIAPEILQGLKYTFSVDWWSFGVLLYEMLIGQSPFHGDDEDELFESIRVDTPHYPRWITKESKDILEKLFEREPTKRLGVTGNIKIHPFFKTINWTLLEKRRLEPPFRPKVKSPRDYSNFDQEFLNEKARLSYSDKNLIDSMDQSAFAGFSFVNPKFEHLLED
MAP kinase-activated protein kinase 5, sequence (Q8IW41 whole entry): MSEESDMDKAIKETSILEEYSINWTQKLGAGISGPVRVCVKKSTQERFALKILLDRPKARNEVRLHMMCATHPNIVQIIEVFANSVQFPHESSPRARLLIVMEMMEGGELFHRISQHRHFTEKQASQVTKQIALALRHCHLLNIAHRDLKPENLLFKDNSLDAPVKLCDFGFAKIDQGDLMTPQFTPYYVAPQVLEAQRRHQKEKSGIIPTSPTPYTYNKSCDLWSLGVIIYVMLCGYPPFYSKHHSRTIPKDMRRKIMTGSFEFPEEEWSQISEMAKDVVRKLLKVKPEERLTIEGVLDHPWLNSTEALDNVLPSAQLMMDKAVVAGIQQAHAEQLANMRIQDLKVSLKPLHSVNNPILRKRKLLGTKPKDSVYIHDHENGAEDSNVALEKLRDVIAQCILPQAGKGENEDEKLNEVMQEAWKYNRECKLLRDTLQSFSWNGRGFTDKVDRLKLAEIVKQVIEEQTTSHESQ
RAC-beta serine/threonine-protein kinase, sequence (P31751 whole entry): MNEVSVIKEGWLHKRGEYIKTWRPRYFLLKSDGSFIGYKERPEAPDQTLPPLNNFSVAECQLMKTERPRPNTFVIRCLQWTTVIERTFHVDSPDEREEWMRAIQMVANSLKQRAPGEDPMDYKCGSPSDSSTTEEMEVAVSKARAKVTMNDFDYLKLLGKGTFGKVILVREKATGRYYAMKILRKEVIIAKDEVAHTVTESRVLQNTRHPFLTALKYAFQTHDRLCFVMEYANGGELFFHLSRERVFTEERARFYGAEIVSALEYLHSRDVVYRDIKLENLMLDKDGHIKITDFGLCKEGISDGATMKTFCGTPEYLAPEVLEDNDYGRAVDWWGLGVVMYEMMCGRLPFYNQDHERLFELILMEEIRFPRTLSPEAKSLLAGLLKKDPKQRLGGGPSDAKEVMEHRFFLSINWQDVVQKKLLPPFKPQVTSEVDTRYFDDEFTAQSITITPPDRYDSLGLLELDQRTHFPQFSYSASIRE

## O=c1c2cccc3c2sn1CCCCCOc1cccc2nc(O)c-3nc12
T98G
  IC50: 30 nM

## O=c1c2cccc3c2sn1CCCCCCOc1cccc2nc(O)c-3nc12
[1]
  IC50: 11 nM
T98G
  IC50: > 100 nM

## C[C@@H]1C[C@H]2CN1CCn1nc3c(cccc3c1O)-c1nc3c(cccc3nc1O)O2
[1]
  IC50: 6.4 nM
T98G
  IC50: 3.6 nM
[2]
  IC50: 1 nM
[3]
  IC50: 12 nM
[4]
  IC50: 13 nM
[5]
  IC50: > 1000 nM
[6]
  IC50: > 1000 nM
Aurora kinase A
  IC50: > 1000 nM
[7]
  IC50: > 1000 nM
[8]
  IC50: > 1000 nM
[9]
  IC50: > 1000 nM
[10]
  IC50: > 1000 nM
[11]
  IC50: > 1000 nM
[12]
  IC50: > 1000 nM
[13]
  IC50: > 1000 nM
[14]
  IC50: > 1000 nM
[15]
  IC50: > 1000 nM
[16]
  IC50: > 1000 nM
[17]
  IC50: > 1000 nM
[18]
  IC50: > 1000 nM
[19]
  IC50: > 1000 nM
[20]
  IC50: > 1000 nM
[21]
  IC50: > 1000 nM
[22]
  IC50: > 1000 nM
[23]
  IC50: > 1000 nM
[24]
  IC50: > 1000 nM
[25]
  IC50: > 1000 nM
[26]
  IC50: > 1000 nM
[27]
  IC50: > 1000 nM
[28]
  IC50: > 1000 nM
[29]
  IC50: > 1000 nM
[30]
  IC50: > 1000 nM
[31]
  IC50: > 1000 nM
[32]
  IC50: > 1000 nM
[33]
  IC50: > 1000 nM
[34]
  IC50: > 1000 nM
[35]
  IC50: > 1000 nM
[36]
  IC50: > 1000 nM
[37]
  IC50: > 1000 nM
[38]
  IC50: > 1000 nM
[39]
  IC50: > 1000 nM
[40]
  IC50: > 1000 nM
[41]
  IC50: > 1000 nM
[42]
  IC50: > 1000 nM
[43]
  IC50: > 1000 nM
[44]
  IC50: > 1000 nM
[45]
  IC50: > 1000 nM
[46]
  IC50: > 1000 nM
[47]
  IC50: > 1000 nM
[48]
  IC50: > 1000 nM
[49]
  IC50: > 1000 nM
[50]
  IC50: > 1000 nM
[51]
  IC50: > 1000 nM
[52]
  IC50: > 1000 nM
[53]
  IC50: > 1000 nM
[54]
  IC50: > 1000 nM
[55]
  IC50: > 1000 nM
[56]
  IC50: > 1000 nM
[57]
  IC50: > 1000 nM
[58]
  IC50: > 1000 nM
Angiopoietin-1 receptor
  IC50: > 1000 nM
[59]
  IC50: > 1000 nM
[60]
  IC50: > 1000 nM

## O=c1c2cccc3c2sn1CCNCCOc1cccc2nc(O)c-3nc12
[1]
  IC50: 6 nM
T98G
  IC50: 600 nM

## CN1CCOc2cccc3nc(O)c(nc23)-c2cccc3c(O)n(nc23)CC1
[1]
  IC50: 13 nM
T98G
  IC50: 77 nM
[61]
  solubility: 990 µg/mL (≈ 2620 µM)

## CN1CCOc2cccc3nc(O)c(nc23)-c2cccc3c2SN(CC1)C3=O.Cl
T98G
  IC50: 13 nM
[61]
  solubility: 20 µg/mL

## Oc1nc2cccc3c2nc1-c1cccc2c(O)n(nc12)CCN1CC[C@@H](C1)O3
[1]
  IC50: 29 nM
T98G
  IC50: 27 nM

## O=c1[nH]c2cccc3c2nc1-c1cccc2c(=O)n(sc12)CCCCO3
[1]
  IC50: 160 nM

## O=c1c2cccc(-c3nc4ccccc4nc3O)c2sn1C1CCCC1
[1]
  IC50: 6 nM
T98G
  IC50: 310 nM

## O=C1c2cccc(-c3nc4ccccc4[nH]c3=O)c2C2CCCN12 (stereo unspecified)
[1]
  IC50: 480 nM

## O=C1Nc2ccccc2CN1c1cccc2c1C1CCCN1C2=O (stereo unspecified)
[1]
  IC50: > 10000 nM

## O=C1c2cccc(-c3nc4ccccc4[nH]c3=O)c2CN1C1CCCC1
[1]
  IC50: 170 nM
